Published values pooled from the literature.
Protocols differ between the studies behind these lines.
JAK1 JH2: Tyrosine-protein kinase JAK1, JH2 (JAK1, Homo sapiens, UniProt P23458)
JAK1: Tyrosine-protein kinase JAK1 (JAK1, Homo sapiens, UniProt P23458)
JAK1 JH1: Tyrosine-protein kinase JAK1, JH1 (JAK1, Homo sapiens, UniProt P23458)

With `O=C1CCc2cc(Nc3cc(OC4CCOCC4)c([N+](=O)[O-])cc3Cl)ccc2N1` the remaining binding was 100% (JAK1 JH2; cell-free assay, competition with immobilised ligand; 1 µM).
The inhibition of `CNc1cc(Oc2cc(C(=O)Nc3cc(N4CCN(C)CC4)cc(C(F)(F)F)c3)ccc2C)ncn1` is reported as -25.7% (JAK1 JH2; target engagement in cells, inhibitor, chemoproteomics; Huh-7; 1 µM).
With `COc1cc2ncnc(Nc3ccc(F)c(Cl)c3)c2cc1OCCCN1CCOCC1` the remaining signal was 102% (JAK1; cell-free assay; 0.5 µM).
For `c1cnn2ncc(-c3ccnc(N4CCC45COC5)n3)c2c1`, the remaining signal was 95% (JAK1 JH1; cell-free assay; 1 µM).
For `CCOC(=O)c1cc2cc(-c3cc(C(=O)NCc4ccc(C(=O)O)cc4)nn3C)ccc2[nH]1`, the remaining binding was 100% (JAK1 JH1; cell-free assay, competition with immobilised ligand; 0.1 µM).
With `Nc1ncnc2occ(-c3ccc(NC(=O)Nc4cc(C(F)(F)F)ccc4F)cc3)c12` the remaining signal was 0.9% (JAK1 JH1; cell-free assay, inhibitor; 20 µM).
The remaining binding of `CS(=O)(=O)N1CCCC(NC(=O)[C@H](CCC2CCCCC2)NC(=O)c2ccc(CNc3ncnc4c3nnn4-c3ccccc3)cc2)C1` (stereo partly drawn) is reported as 89% (JAK1 JH2; cell-free assay, competition with immobilised ligand; 0.1 µM).
With `O=C1NC(=O)c2cc(Nc3ccc(F)cc3)c(Nc3ccc(F)cc3)cc21` the remaining signal was 91.5% (JAK1; cell-free assay; 0.5 µM).
The inhibition of `COc1cc2ncnc(Nc3ccc(Oc4ccccc4)cc3C)c2cc1OC` is reported as -5% (JAK1; enzyme activity, inhibitor; 1 µM).
With `CN(C)C1CCN(CC#Cc2nn(C3CCCC3)c3nc(NCc4ccccc4)ncc23)C1` (stereo not drawn) the inhibition was 2% (JAK1; enzyme activity, inhibitor, FRET; 10 µM).
For `c1nc2c(Nc3ccc4c(c3)OCCO4)nc(Nc3ccc4c(c3)OCCO4)nc2[nH]1`, the activity vs control was 52% (JAK1 JH1; enzyme activity, inhibitor; 10 µM).
With `CN1CC(Oc2cnc(C#N)cc2-c2ccn3nc(NC(=O)C4CC4)cc3c2)C1` the inhibition was -10% (JAK1; enzyme activity, inhibitor; 1 µM).
The remaining activity of `CC(C)(C)c1nc2c(s1)c1nc(N)ncc1c1ccc(NS(=O)(=O)c3c(F)cccc3F)c(F)c12` is reported as 90% (JAK1; enzyme activity, inhibitor, radiometric; 1 µM).
The remaining binding of `CCS(=O)(=O)c1cc2cc(C[C@](O)(CC(C)(C)c3ccc(F)cc3C(N)=O)C(F)(F)F)[nH]c2cn1` is reported as 96% (JAK1 JH1; cell-free assay, competition with immobilised ligand; 1 µM).
For `Cc1cnc(NC2CCOCC2)nc1-n1cnc(C(=O)NC(CN)c2cc(F)cc(Cl)c2)c1` (stereo not drawn), the remaining activity was 93% (JAK1 JH1; enzyme activity, inhibitor, radiometric; 1 µM).
With `CS(=O)(=O)N1CCCC(NC(=O)[C@H](CCC2CCCCC2)NC(=O)c2ccc(CNC(=O)c3cnc4ccccn34)cc2)C1` (stereo partly drawn) the remaining binding was 64% (JAK1 JH1; cell-free assay, competition with immobilised ligand; 0.1 µM).
`CCOc1cc(-c2nncn2C)ccc1Nc1ncc2cc(C)nc(NCC(C)(C)C)c2n1` gave an inhibition of < 15% (JAK1; enzyme activity, inhibitor, FRET; 1 µM).
The inhibition of `COc1cc2nccc(Oc3ccc(NC(=O)c4c5n(n(-c6ccc(F)cc6)c4=O)CCCC5)cc3)c2cc1OC` is reported as -5% (JAK1; enzyme activity, inhibitor; 0.1 µM).
The inhibition of `CS(=O)(=O)Nc1cccc(-c2csc(NC(=O)CSc3nc4nccnc4c(=O)n3CCc3ccccc3)n2)c1` is reported as 9% (JAK1; enzyme activity, inhibitor; 10 µM).
For `O=C(NCc1ncc(C(F)(F)F)cc1Cl)c1ccc2c(c1)C1(CCS(=O)(=O)CC1)[C@@H](C1CC1)N2S(=O)(=O)c1ccc(F)cc1`, the remaining binding was 85% (JAK1 JH2; cell-free assay, competition with immobilised ligand; 1 µM).
With `COc1cc2c(Nc3ccc(Br)cc3F)ncnc2cc1OCC1CCN(C)CC1` the remaining signal was 99.1% (JAK1; cell-free assay; 0.5 µM).
For `O=S(=O)(NC1CCC(c2cc(F)ccc2F)(S(=O)(=O)c2ccc(Cl)cc2)CC1)C(F)(F)F` (stereo not drawn), the remaining binding was 100% (JAK1 JH2; cell-free assay, competition with immobilised ligand; 1 µM).
For `Cc1sc(C(=O)NC2COC2)cc1-n1cc(NC(=O)Nc2c(F)cccc2Cl)cn1`, the remaining activity was 72.2% (JAK1; enzyme activity, inhibitor; 10 µM).
For `Cc1c(NC(=O)c2cc(C(N)=O)nc3cc(F)ccc23)c(C(F)(F)F)nn1Cc1ccc(C#N)cc1`, the remaining binding was 100% (JAK1 JH1; cell-free assay, competition with immobilised ligand; 1 µM).
`CCN(CC)CCNC(=O)c1c(C)[nH]c(/C=C2\C(=O)Nc3ccc(F)cc32)c1C` gave a remaining signal of 71.9% (JAK1; cell-free assay; 0.5 µM).
For `Cc1cc(NC(=O)c2cccc3cc(-c4cccc5[nH]nc(N)c45)ccc23)ccc1F`, the activity vs control was 105% (JAK1 JH1; enzyme activity, inhibitor; 0.1 µM).
With `N[C@H]1CCN(c2nccc(-c3cnn4ncccc34)n2)C1` the remaining signal was 100% (JAK1 JH1; cell-free assay; 1 µM).
